# Measurements published in ChEMBL document CHEMBL3271979, “Inhibition of solid tumors by nitrosoureas. 1. Lewis lung carcinoma” (1977).
# Calls of active or inactive are those of the source. The calls are words filed in the database; no cut-off is given here.
# What was measured:
# [1] = Antitumor activity against mouse advanced Lewis lung carcinoma allografted in ip dosed BDF1 mouse assessed as increase in host lifespan administered as single dose on day 6 or 7 post-tumor implantation; type: functional
# How it was run: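 Advanced Lewis lung model: about 40 mg fragments implanted sc by trocar into BDF1 mice, and mice with tumors of about 400 mg (day 6-7) selected. Tumor weight from calipers, w = ab²/2. Agent given as one ip dose in distilled water or physiological saline. Nontumor-bearing mice received matching doses as toxicity controls.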
# Mus musculus [2] = assay: Antitumor activity against mouse advanced Lewis lung carcinoma allografted in ip dosed BDF1 mouse assessed as complete regression of established tumor administered as single dose on day 6 or 7 post-tumor implantation; type: functional, organism-based
# How it was run: (§1)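 BDF1 mice (C57Blk/6 × DBA/2) implanted sc by trocar with Lewis lung tumor fragments of about 40 mg, taken only from bacteriologically sterile donor tumors. Mice bearing tumors of about 400 mg (day 6-7) were selected. Each received a single ip dose on day 7, at or below the LD10 in normal mice. Groups were of 10 mice. Tumor weight was taken from calipers as w = ab²/2, measured at least twice weekly. Matched non-tumor mice served as toxicity controls.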
# [3] = Antitumor activity against mouse early Lewis lung carcinoma allografted in BDF1 mouse assessed as increase in host life span at 38 mg/kg, ip administered as single dose on 1 or 2 days post-tumor implantation; type: functional; details: route intraperitoneal
# How it was run: (§2)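 BDF1 mice (C57Blk/6 × DBA/2) implanted sc by trocar with ~40 mg Lewis lung tumor fragments from bacteriologically sterile donor tumors. Single ip dose on day 1 or 2, as a solution or suspension in water (CMC or gum acacia) or saline (HPC or Tween 80). Read-out is […]. Same-dose toxicity controls were run in nontumor-bearing mice.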
# [4] = (§3) Antitumor activity against mouse early Lewis lung carcinoma allografted in ip dosed BDF1 mouse assessed as disease cure administered as single dose on 1 or 2 days post-tumor implantation measured for 80 days post-drug treatment; type: functional
# How it was run: (§4)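 BDF1 mice implanted sc by trocar with ~40 mg Lewis lung fragments from sterile donor tumors. A single ip dose was given on day 1 or 2 after implant, in water or saline vehicle. Cures were scored in animals observed for at least 80 days after treatment. Drug-toxicity controls were matched non-tumor-bearing mice monitored for body weight and deaths.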
# [5] = Antitumor activity against mouse early Lewis lung carcinoma allografted in BDF1 mouse assessed as increase in host life span at 26 mg/kg, ip administered as single dose on 1 or 2 days post-tumor implantation; type: functional; details: route intraperitoneal; how it was run: as §2
# [6] = Antitumor activity against mouse early Lewis lung carcinoma allografted in BDF1 mouse assessed as time delay in tumor growth at 26 mg/kg, ip administered as single dose on 1 or 2 days post-tumor implantation; type: functional; details: route intraperitoneal
# How it was run: (§5)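 BDF1 mice (C57Blk/6 × DBA/2) implanted sc by trocar with ~40 mg Lewis lung tumor fragments from bacteriologically sterile donors. A single ip dose was given on day 1 or 2, as a solution or suspension in water or saline with suspending agent, at ≤0.5 ml. Tumors were measured by caliper at least twice weekly, with weight = ab²/2. Delay was taken as the days for the tumor to reach 1 g.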
# [7] = Ratio of ED50 for antitumor activity against mouse L1210 cells allografted in ip dosed mouse to LD10 for mouse
# [8] = Antitumor activity against mouse early Lewis lung carcinoma allografted in BDF1 mouse assessed as time delay in tumor growth at 38 mg/kg, ip administered as single dose on 1 or 2 days post-tumor implantation; type: functional; details: route intraperitoneal; how it was run: as §5
# Mus musculus [9] = assay: Antitumor activity against mouse advanced Lewis lung carcinoma allografted in ip dosed BDF1 mouse assessed as disease cure administered as single dose on day 6 or 7 post-tumor implantation; type: functional, organism-based; how it was run: as §1
# Mus musculus [10] = assay: Antitumor activity against mouse early Lewis lung carcinoma allografted in ip dosed BDF1 mouse administered as single dose on 1 or 2 days post-tumor implantation measured for 80 days post-drug treatment; type: functional, organism-based; how it was run: as §4
# Mus musculus [11] = assay: as §3; type: functional; how it was run: as §4
# L1210 = assay: Antitumor activity against mouse L1210 cells allografted in ip dosed mouse assessed as disease cure administered as single dose; type: functional, organism-based
# [12] = Antitumor activity against mouse advanced Lewis lung carcinoma allografted in BDF1 mouse assessed as increase in host life span at 21 mg/kg, ip administered as single dose on 7th day post-tumor implantation; type: functional; details: route intraperitoneal
# How it was run: (§6)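 BDF1 mice (C57Blk/6 × DBA/2) implanted sc by trocar with about 40 mg Lewis lung tumor fragments from bacteriologically sterile donors. Advanced-disease groups held tumors of about 400 mg by day 6-7, sized by caliper (w = ab²/2). Single ip injection on day 7, in water or saline vehicle, at or below the LD10 in normal mice. Tumors measured at least twice weekly.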
# Mus musculus [13] = assay: Antitumor activity against mouse advanced Lewis lung carcinoma allografted in BDF1 mouse assessed as disease cure at 32 mg/kg, ip administered as single dose on 7th day post-tumor implantation measured for 80 days post-drug treatment; type: functional, organism-based; set-up: dose 32 mg/kg; how it was run: as §1
# [14] = Antitumor activity against mouse advanced Lewis lung carcinoma allografted in BDF1 mouse assessed as increase in host life span at 32 mg/kg, ip administered as single dose on 7th day post-tumor implantation; type: functional; details: route intraperitoneal; how it was run: as §6
# Mus musculus [15] = assay: Antitumor activity against mouse advanced Lewis lung carcinoma allografted in BDF1 mouse assessed as disease cure at 21 mg/kg, ip administered as single dose on 7th day post-tumor implantation measured for 80 days post-drug treatment; type: functional, organism-based; set-up: dose 21 mg/kg; how it was run: as §1
# [16] = Antitumor activity against mouse advanced Lewis lung carcinoma allografted in BDF1 mouse assessed as increase in host life span at 36 mg/kg, ip administered as single dose on 7th day post-tumor implantation; type: functional; details: route intraperitoneal; how it was run: as §6
# Mus musculus [17] = assay: Antitumor activity against mouse advanced Lewis lung carcinoma allografted in BDF1 mouse assessed as disease cure at 36 mg/kg, ip administered as single dose on 7th day post-tumor implantation measured for 80 days post-drug treatment; type: functional, organism-based; set-up: dose 36 mg/kg; how it was run: as §1
# Mus musculus [18] = assay: Antitumor activity against mouse advanced Lewis lung carcinoma allografted in BDF1 mouse assessed as complete regression of established tumor at 32 mg/kg, ip administered as single dose on 7th day post-tumor implantation; type: functional, organism-based; set-up: dose 32 mg/kg; how it was run: as §6
# [19] = Antitumor activity against mouse early Lewis lung carcinoma allografted in BDF1 mouse assessed as time delay in tumor growth at 13 mg/kg, ip administered as single dose on 1 or 2 days post-tumor implantation; type: functional; details: route intraperitoneal
# How it was run: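 Sc trocar implants of about 40 mg Lewis lung fragments in BDF1 mice. A single ip injection was given on day 1 or 2, in water or physiological saline, at ≤0.5 ml. Tumor size came from caliper length and width as w = ab²/2, measured at least twice weekly. Growth delay is the extra days taken to reach 1 g, compared with untreated controls.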
# Mus musculus [20] = assay: Antitumor activity against mouse advanced Lewis lung carcinoma allografted in BDF1 mouse assessed as disease cure at 30 mg/kg, ip administered as single dose on 7th day post-tumor implantation measured for 80 days post-drug treatment; type: functional, organism-based; set-up: dose 30 mg/kg; how it was run: as §1
# [21] = Antitumor activity against mouse early Lewis lung carcinoma allografted in BDF1 mouse assessed as increase in host life span at 13 mg/kg, ip administered as single dose on 1 or 2 days post-tumor implantation; type: functional; details: route intraperitoneal
# How it was run: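 Early disease: BDF1 mice carrying sc trocar implants of about 40 mg Lewis lung fragments. One ip dose given on day 1 or 2 after implant, in distilled water or saline, at ≤0.5 ml. Endpoints were % increase in life-span of dying animals and delay in days for the primary tumor to reach 1 g. Untreated controls served as reference.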
# [22] = Antitumor activity against mouse early Lewis lung carcinoma allografted in BDF1 mouse assessed as increase in host life span at 30 mg/kg, ip administered as single dose on 1 or 2 days post-tumor implantation; type: functional; details: route intraperitoneal; how it was run: as §2
# [23] = Antitumor activity against mouse early Lewis lung carcinoma allografted in BDF1 mouse assessed as time delay in tumor growth at 30 mg/kg, ip administered as single dose on 1 or 2 days post-tumor implantation; type: functional; details: route intraperitoneal; how it was run: as §5
# [24] = Antitumor activity against mouse advanced Lewis lung carcinoma allografted in BDF1 mouse assessed as increase in host life span at 30 mg/kg, ip administered as single dose on 7th day post-tumor implantation; type: functional; details: route intraperitoneal; how it was run: as §6
# [25] = Antitumor activity against mouse advanced Lewis lung carcinoma allografted in BDF1 mouse assessed as increase in host life span at 45 mg/kg, ip administered as single dose on 7th day post-tumor implantation; type: functional; details: route intraperitoneal; how it was run: as §6
compound,measurement,setting,value
O=NN(CCCl)C(=O)NC1CCS(=O)(=O)C1 (centres undefined),ILS,[1],<25%
same,inhibition,Mus musculus [2],inactive
O=NN(CCCl)C(=O)N[C@H]1CC[C@H](O)CC1,ILS at 38 mg/kg,[3],146%
same,Activity,[4],10%
same,ILS,[1],<25%
same,inhibition,Mus musculus [2],inactive
same,ILS at 26 mg/kg,[5],84%
same,Time,[6],3.3 days
same,Ratio,[7],0.4
same,Time,[8],10.2 days
O=NN(CCCl)C(=O)NC1CC2CCC1C2 (centres undefined),ILS,[1],>25%
same,inhibition,Mus musculus [2],inactive
same,Activity,Mus musculus [9],inactive
CCCCCC(C)NC(=O)N(CCCl)N=O (centres undefined),Activity,Mus musculus [10],inactive
same,Activity,Mus musculus [11],inactive
same,ILS,[1],<25%
same,inhibition,Mus musculus [2],inactive
same,Activity,L1210,inactive
COC(=O)[C@H]1CC[C@H](NC(=O)N(CCCl)N=O)CC1,ILS at 21 mg/kg,[12],113%
same,Activity,Mus musculus [13],inactive
same,inhibition,Mus musculus [2],Active
same,ILS at 32 mg/kg,[14],86%
same,Activity,Mus musculus [9],inactive
same,Activity,Mus musculus [15],inactive
C[C@H]1CC[C@@H](NC(=O)N(CCCl)N=O)CC1,ILS,[1],<25%
same,inhibition,Mus musculus [2],inactive
O=NN(CCF)C(=O)NC1CCSCC1,ILS at 36 mg/kg,[16],87%
same,ILS,[1],>25%
same,inhibition,Mus musculus [2],inactive
same,Activity,Mus musculus [9],inactive
same,Activity,Mus musculus [17],inactive
C[C@H]1S(=O)(=O)C[C@H](NC(=O)N(CCCl)N=O)CS1(=O)=O,Activity,Mus musculus [10],inactive
same,Activity,Mus musculus [11],inactive
same,ILS,[1],<25%
same,inhibition,Mus musculus [2],inactive
same,Ratio,[7],0.4
O=NN(CCCl)C(=O)NC1CCCC1,ILS,[1],<25%
same,inhibition,Mus musculus [2],inactive
C[C@H]1CCC[C@@H](NC(=O)N(CCCl)N=O)C1 (relative stereo),ILS,[1],<25%
same,inhibition,Mus musculus [2],inactive
C[C@H]1S(=O)(=O)C[C@@H](NC(=O)N(CCCl)N=O)CS1(=O)=O,Activity,Mus musculus [10],inactive
same,Activity,Mus musculus [11],inactive
same,Activity,Mus musculus [13],inactive
same,inhibition,Mus musculus [18],inactive
same,ILS,[1],>25%
same,inhibition,Mus musculus [2],inactive
same,ILS at 32 mg/kg,[14],10%
same,Activity,Mus musculus [9],inactive
same,Ratio,[7],0.6
O=NN(CCCl)C(=O)N[C@H]1CC[C@H](C(=O)O)CC1,Time,[19],7.6 days
same,Activity,[4],>50%
same,Activity,Mus musculus [20],inactive
same,ILS at 13 mg/kg,[21],33%
same,ILS at 30 mg/kg,[22],115%
same,Time,[23],20 days
same,Activity,Mus musculus [9],Active
same,ILS at 30 mg/kg,[24],67%
same,Ratio,[7],0.6
O=NN(CCF)C(=O)N[C@H]1CC[C@H](NC(=O)N(CCCl)N=O)CC1,ILS,[1],<25%
same,inhibition,Mus musculus [2],inactive
O=NN(CCCl)C(=O)NCCF,Activity,Mus musculus [13],inactive
same,inhibition,Mus musculus [18],inactive
same,ILS at 32 mg/kg,[14],44%
CC[C@H]1CC[C@H](NC(=O)N(CCF)N=O)CC1,ILS,[1],<25%
same,inhibition,Mus musculus [2],inactive
O=NN(CCCl)C(=O)NC1C=CCCC1 (centres undefined),ILS,[1],<25%
same,inhibition,Mus musculus [2],inactive
O=NN(CCCl)C(=O)N[C@H]1CC[C@@H](NC(=O)N(CCCl)N=O)CC1,ILS,[1],<25%
same,inhibition,Mus musculus [2],inactive
O=NN(CCCl)C(=O)N[C@@H]1CCC[C@H](C(=O)O)C1 (relative stereo),ILS,[1],<25%
same,inhibition,Mus musculus [2],inactive
O=NN(CCCl)C(=O)NCCCl [CARMUSTINE],Activity,Mus musculus [13],inactive
same,inhibition,Mus musculus [18],inactive
same,ILS,[1],<25%
same,inhibition,Mus musculus [2],inactive
CC(C)[C@H]1CC[C@H](NC(=O)N(CCF)N=O)CC1,ILS,[1],<25%
same,inhibition,Mus musculus [2],inactive
O=NN(CCF)C(=O)N[C@H]1CC[C@H](C(=O)O)CC1,ILS at 45 mg/kg,[25],60%
same,Activity,Mus musculus [9],Active
CC(=O)O[C@H]1CC[C@H](NC(=O)N(CCF)N=O)CC1,ILS,[1],<25%
same,inhibition,Mus musculus [2],inactive
CO[C@H]1CC[C@@H](NC(=O)N(CCCl)N=O)CC1,Activity,Mus musculus [10],inactive
O=NN(CCF)C(=O)N[C@H]1CC[C@@H](C(=O)O)CC1,ILS,[1],<25%
same,inhibition,Mus musculus [2],inactive
